Reference: ChEMBL document CHEMBL4020804, “Minor phenolics from Angelica keiskei and their proliferative effects on Hep3B cells” (Bioorg Med Chem Lett, 2017)

Key:
Hep 3B2 [1] = assay: Proliferative activity against human Hep3B cells assessed as cell viability at 0.1 uM after 4 days by cell counting method relative to control; type: functional; details: 96 h, read-out: Activity
In short: (§1)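 Hep3B kept in DMEM/10% FBS, 37°C, 5% CO2, then seeded at 1×10^5 cells/ml in medium containing compound (0.1–100 μM; DMSO-only control) in monolayer. Cells were checked daily by microscope for attachment and morphology, and counted after 4 days, in triplicate, in three independent experiments. Counts are given as % of the 0 μM group.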

Hep 3B2 [2] = assay: Proliferative activity against human Hep3B cells assessed as cell viability at 1 uM after 4 days by cell counting method relative to control; type: functional; details: 96 h, read-out: Activity; in short: as §1
Hep 3B2 [3] = assay: Proliferative activity against human Hep3B cells assessed as cell viability at 10 uM after 4 days by cell counting method relative to control; type: functional; details: 96 h, read-out: Activity; in short: as §1
Hep 3B2 [4] = assay: Proliferative activity against human Hep3B cells assessed as cell viability at 100 uM after 4 days by cell counting method relative to control; type: functional; details: 96 h, read-out: Activity; in short: as §1
Hep 3B2 [5] = assay: Proliferative activity against human Hep3B cells assessed as cell viability after 4 days by cell counting method; type: functional, cell-based; in short: as §1
Hep 3B2 [6] = assay: Cytoprotective activity against GOX-induced oxidative stress in human Hep3B cells assessed as cell survival at 0.1 uM treated for 5 hrs with 15 mU/ml GOX challenge by MTT assay (reference value: 41.51 +/- 1.39%); type: functional; details: read-out: Survival
Hep 3B2 [7] = assay: Cytoprotective activity against GOX-induced oxidative stress in human Hep3B cells assessed as cell survival at 100 uM treated for 5 hrs with 15 mU/ml GOX challenge by MTT assay (reference value: 41.51 +/- 1.39%); type: functional; details: read-out: Survival
Hep 3B2 [8] = assay: Cytoprotective activity against GOX-induced oxidative stress in human Hep3B cells assessed as cell survival at 1 uM treated for 5 hrs with 15 mU/ml GOX challenge by MTT assay (reference value: 41.51 +/- 1.39%); type: functional; details: read-out: Survival
Hep 3B2 [9] = assay: Cytoprotective activity against GOX-induced oxidative stress in human Hep3B cells assessed as cell survival at 10 uM treated for 5 hrs with 15 mU/ml GOX challenge by MTT assay (reference value: 41.51 +/- 1.39%); type: functional; details: read-out: Survival
NIH3T3 [10] = assay: Cytoprotective activity against GOX-induced oxidative stress in mouse NIH/3T3 cells assessed as cell survival at 0.1 uM treated for 5 hrs with 15 mU/ml GOX challenge by MTT assay (reference value: 42.71 +/- 2.10%); type: functional; details: NIH3T3, 5 h, read-out: Survival
Hep 3B2 [11] = assay: Cytoprotective activity against GOX-induced oxidative stress in human Hep3B cells assessed as increase in cell survival treated for 5 hrs with 15 mU/ml GOX challenge by MTT assay; type: functional, cell-based
In short: (§2)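 Cells plated at 7×10^4 per well; next day exposed for 5 h to compound (0.1–100 μM) with 15 mU/ml glucose oxidase in growth medium. Viability expressed relative to GOX-free cells; α-tocopherol positive control.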

NIH3T3 [12] = assay: Cytoprotective activity against GOX-induced oxidative stress in mouse NIH/3T3 cells assessed as cell survival at 1 uM treated for 5 hrs with 15 mU/ml GOX challenge by MTT assay (reference value: 42.71 +/- 2.10%); type: functional; details: NIH3T3, 5 h, read-out: Survival
NIH3T3 [13] = assay: Cytoprotective activity against GOX-induced oxidative stress in mouse NIH/3T3 cells assessed as cell survival at 10 uM treated for 5 hrs with 15 mU/ml GOX challenge by MTT assay (reference value: 42.71 +/- 2.10%); type: functional; details: NIH3T3, 5 h, read-out: Survival
NIH3T3 [14] = assay: Cytoprotective activity against GOX-induced oxidative stress in mouse NIH/3T3 cells assessed as cell survival at 100 uM treated for 5 hrs with 15 mU/ml GOX challenge by MTT assay (reference value: 42.71 +/- 2.10%); type: functional; details: NIH3T3, 5 h, read-out: Survival
NIH3T3 [15] = assay: Cytoprotective activity against GOX-induced oxidative stress in mouse NIH/3T3 cells assessed as increase in cell survival treated for 5 hrs with 15 mU/ml GOX challenge by MTT assay; type: functional, cell-based; in short: as §2
Hep 3B2 [16] = assay: Cytoprotective activity against GOX-induced cytotoxicity in human Hep3B cells assessed as LDH release at 0.1 uM treated for 5 hrs with 15 mU/ml GOX challenge by spectrophotometric method (reference value: 60.94 +/- 1.18%); type: functional
Hep 3B2 [17] = assay: Cytoprotective activity against GOX-induced cytotoxicity in human Hep3B cells assessed as LDH release at 1 uM treated for 5 hrs with 15 mU/ml GOX challenge by spectrophotometric method (reference value: 60.94 +/- 1.18%); type: functional
Hep 3B2 [18] = assay: Cytoprotective activity against GOX-induced cytotoxicity in human Hep3B cells assessed as LDH release at 10 uM treated for 5 hrs with 15 mU/ml GOX challenge by spectrophotometric method (reference value: 60.94 +/- 1.18%); type: functional
Hep 3B2 [19] = assay: Cytoprotective activity against GOX-induced cytotoxicity in human Hep3B cells assessed as LDH release at 100 uM treated for 5 hrs with 15 mU/ml GOX challenge by spectrophotometric method (reference value: 60.94 +/- 1.18%); type: functional
Hep 3B2 [20] = assay: Cytoprotective activity against GOX-induced cytotoxicity in human Hep3B cells assessed as decrease in LDH release treated for 5 hrs with 15 mU/ml GOX challenge by spectrophotometric method; type: functional, cell-based
NIH3T3 [21] = assay: Cytoprotective activity against GOX-induced cytotoxicity in mouse NIH/3T3 cells assessed as LDH release at 0.1 uM treated for 5 hrs with 15 mU/ml GOX challenge by spectrophotometric method (reference value: 63.34 +/- 1.85%); type: functional
NIH3T3 [22] = assay: Cytoprotective activity against GOX-induced cytotoxicity in mouse NIH/3T3 cells assessed as LDH release at 1 uM treated for 5 hrs with 15 mU/ml GOX challenge by spectrophotometric method (reference value: 63.34 +/- 1.85%); type: functional
NIH3T3 [23] = assay: Cytoprotective activity against GOX-induced cytotoxicity in mouse NIH/3T3 cells assessed as LDH release at 10 uM treated for 5 hrs with 15 mU/ml GOX challenge by spectrophotometric method (reference value: 63.34 +/- 1.85%); type: functional
NIH3T3 [24] = assay: Cytoprotective activity against GOX-induced cytotoxicity in mouse NIH/3T3 cells assessed as LDH release at 100 uM treated for 5 hrs with 15 mU/ml GOX challenge by spectrophotometric method (reference value: 63.34 +/- 1.85%); type: functional
NIH3T3 [25] = assay: Cytoprotective activity against GOX-induced cytotoxicity in mouse NIH/3T3 cells assessed as decrease in LDH release treated for 5 hrs with 15 mU/ml GOX challenge by spectrophotometric method; type: functional, cell-based
Hep 3B2 [26] = assay: Cytotoxicity against human Hep3B cells assessed as effect on cell attachment at 0.1 to 100 uM measured every day during 4 days incubation period by microscopic method; type: cell-based; details: hep 3b2, 96 h; in short: as §1
Hep 3B2 [27] = assay: Cytotoxicity against human Hep3B cells assessed as effect on cell morphology at 0.1 to 100 uM measured every day during 4 days incubation period by microscopic method; type: cell-based; details: hep 3b2, 96 h; in short: as §1

Row | SMILES | viability at 0.1 µM (Hep 3B2 [6]) | viability at 100 µM (Hep 3B2 [7]) | viability at 1 µM (Hep 3B2 [8]) | viability at 10 µM (Hep 3B2 [9]) | viability at 0.1 µM (NIH3T3 [10]) | Activity (Hep 3B2 [11]) | viability at 1 µM (NIH3T3 [12]) | viability at 10 µM (NIH3T3 [13]) | viability at 100 µM (NIH3T3 [14]) | Activity (NIH3T3 [15]) | Activity (Hep 3B2 [16]) | Activity (Hep 3B2 [17]) | Activity (Hep 3B2 [18]) | Activity (Hep 3B2 [19]) | Activity (Hep 3B2 [20]) | Activity (NIH3T3 [21]) | Activity (NIH3T3 [22]) | Activity (NIH3T3 [23]) | Activity (NIH3T3 [24]) | Activity (NIH3T3 [25]) | further results
1 | CO[C@H]1c2c(ccc3ccc(=O)oc23)O[C@@H]1C(C)(C)O | 69.2% | 112% | 87.1% | 100% | 69% | Dose-dependent effect | 93% | 118% | 129% | Dose-dependent effect | 14.07% | 10.56% | 5.66% | 2.59% | Dose-dependent effect | 15.41% | 6.59% | 4.2% | 1.89% | Dose-dependent effect | viability at 0.1 µM (Hep 3B2 [1]): 106%; viability at 1 µM (Hep 3B2 [2]): 118%; viability at 10 µM (Hep 3B2 [3]): 147%; viability at 100 µM (Hep 3B2 [4]): 163%; Activity (Hep 3B2 [5]): Dose-dependent effect; Activity (Hep 3B2 [26]): Non-Toxic; Activity (Hep 3B2 [27]): Non-Toxic
2 | C/C(=C\Cc1c(O)ccc(C(=O)/C=C/c2ccc(O)cc2)c1O)CCC(=O)O | 44.3% | 74.1% | 45.5% | 57.1% | 43.2% | Dose-dependent effect | 44.7% | 57.8% | 74.5% | Dose-dependent effect | 30.97% | 20.34% | 16.93% | 7.6% | Dose-dependent effect | 36.37% | 20.71% | 18.78% | 6.96% | Dose-dependent effect | viability at 0.1 µM (Hep 3B2 [1]): 100%; viability at 1 µM (Hep 3B2 [2]): 100%; viability at 10 µM (Hep 3B2 [3]): 107%; viability at 100 µM (Hep 3B2 [4]): 115%; Activity (Hep 3B2 [5]): Dose-dependent effect; Activity (Hep 3B2 [26]): Non-Toxic; Activity (Hep 3B2 [27]): Non-Toxic
3 | Cc1c(C)c2c(c(C)c1O)CC[C@@](C)(CCC[C@H](C)CCC[C@H](C)CCCC(C)C)O2 [ALPHA-TOCOPHEROL] | 62.2% | 79.6% | 66.8% | 70.7% | 61.2% | Dose-dependent effect | 65.8% | 69.1% | 77.9% | Dose-dependent effect | 25.13% | 21.14% | 18.89% | 13% | Dose-dependent effect | 26.51% | 22.37% | 15.02% | 10.51% | Dose-dependent effect | –
4 | C/C=C(/C)C(=O)O[C@@H]1c2c(ccc3ccc(=O)oc23)OC(C)(C)[C@@H]1O[C@@H]1O[C@H](CO)[C@@H](O)[C@H](O)[C@H]1O | 59.2% | 91.2% | 65.3% | 76.9% | 58.6% | Dose-dependent effect | 64.5% | 75.8% | 93.8% | Dose-dependent effect | 28.01% | 19.57% | 10.28% | 6.16% | Dose-dependent effect | 29.9% | 21.12% | 9.25% | 5.75% | Dose-dependent effect | viability at 0.1 µM (Hep 3B2 [1]): 101%; viability at 1 µM (Hep 3B2 [2]): 102%; viability at 10 µM (Hep 3B2 [3]): 113%; viability at 100 µM (Hep 3B2 [4]): 114%; Activity (Hep 3B2 [5]): Dose-dependent effect; Activity (Hep 3B2 [26]): Non-Toxic; Activity (Hep 3B2 [27]): Non-Toxic
5 | C=C(C)[C@H]1CC[C@](C)([C@@H](O)Cc2c(O)ccc(C(=O)/C=C/c3ccc(O)cc3)c2O)O1 (racemic) | 45.2% | 76.8% | 60.5% | 65.4% | 44.9% | Dose-dependent effect | 61.4% | 66.4% | 81.8% | Dose-dependent effect | 26.09% | 20.91% | 14.03% | 6.99% | Dose-dependent effect | 28.31% | 20.91% | 15.76% | 6.22% | Dose-dependent effect | viability at 0.1 µM (Hep 3B2 [1]): 100%; viability at 1 µM (Hep 3B2 [2]): 101%; viability at 10 µM (Hep 3B2 [3]): 102%; viability at 100 µM (Hep 3B2 [4]): 116%; Activity (Hep 3B2 [5]): Dose-dependent effect; Activity (Hep 3B2 [26]): Non-Toxic; Activity (Hep 3B2 [27]): Non-Toxic
6 | O=C(CCc1ccc(O)cc1)c1ccc(O)cc1O [DAVIDIGENIN] | 59.3% | 104% | 83.4% | 94.9% | 60.6% | Dose-dependent effect | 84% | 113% | 123% | Dose-dependent effect | 22.37% | 18.61% | 11.83% | 4.16% | Dose-dependent effect | 24.04% | 15.74% | 12.69% | 3.1% | Dose-dependent effect | viability at 0.1 µM (Hep 3B2 [1]): 104%; viability at 1 µM (Hep 3B2 [2]): 106%; viability at 10 µM (Hep 3B2 [3]): 116%; viability at 100 µM (Hep 3B2 [4]): 140%; Activity (Hep 3B2 [5]): Dose-dependent effect; Activity (Hep 3B2 [26]): Non-Toxic; Activity (Hep 3B2 [27]): Non-Toxic
